Our source for the Activity values is ChEMBL document CHEMBL1157020, “Antihyperglycemic activity of naphthylchalcones” (2010).

SMILES strings stand for the structures. Active and inactive are the calls of the source. No cut-off for these calls is given here.

Experiment [1] has as its system Rattus norvegicus. The experiment is described as follows: Antidiabetic activity in hyperglycemic normal Wistar rat assessed as reduction of serum glucose level at 10 mg/kg, po up to 180 mins by glucose oxidase method. It is filed as functional, organism-based. Further details: dose 10 mg/kg. Summed up: (§1)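 Male Wistar rats (180–210 g), fasted 16 h, given glucose 4 g/kg (8.9 M) plus compound 10 mg/kg in corn oil by oral gavage (0.5 mL); vehicle-treated and glucose-only controls. Tail-vein blood centrifuged, serum glucose by glucose oxidase before and at 15, 30, 60, 180 min. Lowering expressed versus hyperglycemic control; mean ± S.E.M., n = 8.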

For experiment [2], the system named is Rattus norvegicus. The experiment can be described thus: Antidiabetic activity in hyperglycemic normal Wistar rat assessed as reduction of serum glucose level at 10 mg/kg, po after 15 mins by glucose oxidase method relative to control. It is filed as functional. Further details: scale not given: the % may be the effect or the level left. Summed up:
as §1

The test system of experiment [3] is Rattus norvegicus. The experiment can be described thus: Antidiabetic activity in hyperglycemic normal Wistar rat assessed as reduction of serum glucose level at 10 mg/kg, po after 30 mins by glucose oxidase method relative to control. It is filed as functional. Further details: scale not given: the % may be the effect or the level left. The method in brief:
as §1

The subject of experiment [4] is Rattus norvegicus. The experiment is described as follows: Antidiabetic activity in hyperglycemic normal Wistar rat assessed as reduction of serum glucose level at 10 mg/kg, po after 60 mins by glucose oxidase method relative to control. It is filed as functional. Further details: scale not given: the % may be the effect or the level left. The method in brief:
as §1

Experiment [5] concerns Rattus norvegicus. The experiment is described as follows: Antidiabetic activity in hyperglycemic normal Wistar rat assessed as potentiation of glucose-induced serum insulin level at 10 mg/kg, po after 30 mins by ELISA relative control. It is filed as functional. Summed up: (§2)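 Male Wistar rats (180–210 g), fasted 16 h, orally loaded with glucose 4 g/kg plus compound 10 mg/kg in corn oil by gavage; euglycemic and hyperglycemic control groups. Serum insulin by rat insulin ELISA (range 0.2–10 ng/mL; intra/inter-assay CV 3.22/6.95), absorbance 450 nm against standard curve. Increase versus hyperglycemic control at matched times; mean ± SEM, n = 8.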

In experiment [6] the test system is Rattus norvegicus. The experiment can be described thus: Antidiabetic activity in hyperglycemic normal Wistar rat assessed as potentiation of glucose-induced serum insulin level at 10 mg/kg, po after 60 mins by ELISA relative control. It is filed as functional. Summed up: as §2
On the technique in general: An ELISA detects its analyte on a solid surface through an enzyme-linked reagent.

Experiment [7] deals with Rattus norvegicus. The experiment can be described thus: Antidiabetic activity in hyperglycemic normal Wistar rat assessed as potentiation of glucose-induced serum insulin level at 10 mg/kg, po by ELISA relative control. It is filed as functional, organism-based. Further details: dose 10 mg/kg. The method in brief: as §2

In the case of `O=C(/C=C/c1ccc2ccccc2c1)c1ccc2ccccc2c1`, in the experiment on Rattus norvegicus [1], the result was inactive.

Regarding `O=C(/C=C/c1ccc([N+](=O)[O-])cc1)c1ccc2ccccc2c1`, in the experiment with Rattus norvegicus [1], the result was inactive.

Regarding `O=C(/C=C/c1cccc2ccccc12)c1cccc([N+](=O)[O-])c1`, the figures for the Activity in the experiment on Rattus norvegicus [2] and with Rattus norvegicus [3] were 18% and 32%, respectively.

In the case of `O=C(/C=C/c1ccc2ccccc2c1)c1cccc([N+](=O)[O-])c1`, the Activity with Rattus norvegicus [2] turned out to be 24%; with Rattus norvegicus [3], 25%; in the experiment on Rattus norvegicus [4], 14%.

As for `O=C(/C=C/c1ccc2ccccc2c1)c1ccccc1[N+](=O)[O-]`, the outcome in the experiment with Rattus norvegicus [1] was inactive.

For the compound `O=C(/C=C/c1cccc2ccccc12)c1ccc([N+](=O)[O-])cc1`, the Activity in the experiment on Rattus norvegicus [2] is 17%; with Rattus norvegicus [3] it was 21%.

Regarding `O=C(/C=C/c1ccc2ccccc2c1)c1ccc([N+](=O)[O-])cc1`, the Activity in the experiment on Rattus norvegicus [2] was 22%; in the experiment on Rattus norvegicus [3] it was 25%; with Rattus norvegicus [4], 19%; with Rattus norvegicus [5], 27%; in the experiment on Rattus norvegicus [6], 104%; in the experiment with Rattus norvegicus [7] it was “Dose-dependent effect”.

For `O=C(/C=C/c1cccc([N+](=O)[O-])c1)c1ccc2ccccc2c1`, in the experiment with Rattus norvegicus [1], the result was Active. Further, the Activity in the experiment on Rattus norvegicus [5] was 48%; in the experiment on Rattus norvegicus [6] it was 88%; with Rattus norvegicus [7] it was “Dose-dependent effect”.

As for `O=C(/C=C/c1ccc2ccccc2c1)c1ccccc1`, in the experiment with Rattus norvegicus [1], the outcome was inactive.
